Paper PMC4403237 (European journal of medicinal chemistry, 2014)

Tests used:
[1] = test system: HL-60 human leukemia cell line; assay: MTT cell viability assay, HL-60; type: cell-based; details: HL-60, 48 h, read-out: IC50 HL-60
Summary of the method: (§1)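 Logarithmically growing cells were used: HL-60 and NCI-H460 in RPMI-1640 with 10% FBS and L-glutamine; Hep3B in DMEM/F12 with 10% FBS; Detroit 551 in DMEM with 10% FBS and L-glutamine. Cells were exposed to a range of test compound concentrations or DMSO vehicle for 48 h at 37 °C, then incubated with MTT (1 mg/mL in PBS) for 2 h. Absorbance was read at 570 nm, corrected at 630 nm.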

[2] = test system: Hep3B human hepatoma cell line; assay: MTT cell viability assay, Hep3B; type: cell-based; details: 48 h, read-out: IC50 Hep3B
Summary of the method: as §1

[3] = test system: NCI-H460 non-small cell lung cancer cell line; assay: MTT cell viability assay, NCI-H460; type: cell-based; details: Homo sapiens, NCI-H460, 48 h, read-out: IC50 NCI-H460
Summary of the method: as §1

[4] = test system: Detroit 551 human skin fibroblast cell line; assay: MTT cell viability assay, Detroit 551; type: cell-based; details: Detroit 551, 48 h, read-out: IC50 Detroit551
Summary of the method: as §1

[5] = test system: NCI-60 human cancer cell line panel; assay: NCI-60 human cancer cell line panel screen; type: cell-based; details: NCI-60 panel mean
[6] = test system: K562 leukemia; assay: NCI-60 screen, K562; type: cell-based, human
[7] = test system: SR leukemia; assay: NCI-60 screen, SR; type: cell-based, human
[8] = test system: NCI-H522 non-small cell lung cancer; assay: NCI-60 screen, NCI-H522; type: cell-based, human; details: NCI-522 non-small cell lung cancer
[9] = test system: SW-620 colon cancer; assay: NCI-60 screen, SW-620; type: cell-based, human
[10] = test system: M14 melanoma; assay: NCI-60 screen, M14; type: cell-based, human
[11] = test system: MDA-MB-435 melanoma; assay: NCI-60 screen, MDA-MB-435; type: cell-based, human
[12] = test system: Hep3B cells; assay: Cell cycle distribution by flow cytometry in Hep3B cells; type: cell-based, human; details: 24 h
Summary of the method: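 Hep3B cells were treated for 24 h with DMSO vehicle, test compound at 0.1, 0.3, 1 or 3 μM, or 1 μM reference antimitotics (vinblastine, colchicine, paclitaxel). Cells were stained with propidium iodide and analysed by flow cytometry. Data are mean ± SEM of three independent experiments.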

[13] = test system: Hep3B cells; assay: Western blot of caspase and PARP cleavage in Hep3B cells; type: cell-based, human; details: 48 h treatment
[14] = test system: Hep3B cells; assay: In vivo; type: cell-based, human; details: 1 μM, 24 h
Summary of the method: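 Hep3B cells were treated for 24 h with DMSO vehicle, 1 μM test compound, or 1 μM reference antimitotics. Cells were washed in ice-cold PBS and lysed 5 min at 37 °C in hypotonic buffer (20 mM Tris-HCl pH 6.8, MgCl2, EGTA, 0.5% IGEPAL, protease inhibitors), then spun 15,000 ×g for 10 min at 25 °C. Supernatant (soluble) and sonicated pellet (polymerized) fractions were western-blotted for α-tubulin, β-tubulin and β-actin.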

[15] = test system: Hep3B xenograft; assay: Hep3B xenograft nude mice model; type: in vivo, Balb/c nude mice
Summary of the method: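 Male Balb/c nude mice (4–6 weeks, 18–20 g, SPF) received 2 × 10^6 Hep3B cells s.c. in the right flank. At tumor volume >100 mm3 (day 0), mice were grouped (n = 8). The water-soluble phosphate prodrug was given i.v. at 10, 20 or 40 mg/kg, five days/week for 3 weeks; doxorubicin i.v. served as reference. Tumor size (length × width² × 0.5) and body weight were recorded every 7 days to day 21; T/C was calculated.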

Row | Compound | IC50 [1] [nM] | IC50 [2] [nM] | IC50 [3] [nM] | IC50 [4] [nM] | also measured
1 | COc1cccc(-c2cc(=O)c3c(C)ccnc3[nH]2)c1 [6a, 2-(3-Methoxyphenyl)-5-methyl-1,8-naphthyridin-4(1H)-one] | 30 | 130 | 180 | > 5000 | –
2 | COc1cccc(-c2cc(=O)c3cc(C)cnc3[nH]2)c1 [6b, 2-(3-Methoxyphenyl)-6-methyl-1,8-naphthyridin-4(1H)-one] | 60 | 120 | 140 | > 2500 | –
3 | COc1cccc(-c2cc(=O)c3c(C)cc(C)nc3[nH]2)c1 [6c, 2-(3-Methoxyphenyl)-5,7-dimethyl-1,8-naphthyridin-4(1H)-one] | 330 | 730 | 750 | > 50000 | –
4 | COc1cccc(-c2cc(=O)c3cc(Cl)cnc3[nH]2)c1 [6d, 6-Chloro-2-(3-methoxyphenyl)-1,8-naphthyridin-4(1H)-one] | 30 | 100 | 100 | > 50000 | –
5 | COc1cccc(-c2cc(=O)c3cc(F)cnc3[nH]2)c1 [6e, 6-Fluoro-2-(3-methoxyphenyl)-1,8-naphthyridin-4(1H)-one] | 70 | 200 | 240 | > 5000 | –
6 | COc1cnc2[nH]c(-c3cccc(F)c3)cc(=O)c2c1 [6g, 2-(3-Fluorophenyl)-6-methoxy-1,8-naphthyridin-4(1H)-one] | 20 | 20 | 50 | > 10000 | –
7 | COc1cnc2[nH]c(-c3cccc4ccccc34)cc(=O)c2c1 [6h, 6-Methoxy-2-(naphthalen-1-yl)-1,8-naphthyridin-4(1H)-one] | 40 | 50 | 850 | > 25000 | –
8 | COc1cnc2[nH]c(-c3csc4ccccc34)cc(=O)c2c1 [6i, 2-(Benzo[b]thiophen-3-yl)-6-methoxy-1,8-naphthyridin-4(1H)-one] | 40 | 90 | 160 | > 10000 | –
9 | CC(=O)O[C@H]1C(=O)[C@@]2(C)[C@H]([C@H](OC(=O)c3ccccc3)[C@]3(O)C[C@H](OC(=O)[C@H](O)[C@@H](NC(=O)c4ccccc4)c4ccccc4)C(C)=C1C3(C)C)[C@]1(OC(C)=O)CO[C@@H]1C[C@@H]2O [Taxol, reference compound] | 2 | 500 | 5 | – | –
10 | Cc1ccnc2[nH]c(-c3cccc(OP(=O)(O)O)c3)cc(=O)c12 [compound 11, 3-(5-Methyl-4-oxo-1,4-dihydro-1,8-naphthyridin-2-yl)phenyl dihydrogen phosphate] | – | – | – | – | Hep3B inhibitory activity compared with doxorubicin ([15]; i.v. 20 mg/kg): exceeded that of 5 mg/kg doxorubicin; Hep3B tumor weight ([15]; i.v. 40 mg/kg): 78.6 % of the control; body weight changes ([15]; i.v. 10, 20, 40 mg/kg, during antitumor evaluation): no significant body weight changes; inhibition of Hep3B tumor growth ([15]; i.v. 10, 20 and 40 mg/kg/day, five days per week, three weeks): dose- and time-dependent inhibition of Hep3B tumor growth

Second part, led by results:

Row | IC50 [1] [nM] | IC50 [2] [nM] | IC50 [3] [nM] | Compound | IC50 [4] [nM] | also measured
11 | 30 | 170 | 200 | Cc1ccnc2[nH]c(-c3cccc(O)c3)cc(=O)c12 [7a, 2-(3-Hydroxyphenyl)-5-methyl-1,8-naphthyridin-4(1H)-one] | > 50000 | average logGI50 (MID) [5]: −6.30; logGI50 [6]: less than −7.00; logGI50 [7]: less than −7.00; logGI50 [8]: less than −7.00; logGI50 [9]: less than −7.00; logGI50 [10]: less than −7.00; logGI50 [11]: less than −7.00; cell population at G2/M phase ([12]; 0.1-3 μM): significant cell population accumulation at G2/M phase in a concentration-dependent manner; sub-G1 phase population [12]: predominant increase in sub-G1 phase; cleavage of caspases and PARP [13]: concentration-dependent increase in the cleavage of caspase-8, -9, -3, and PARP; tubulin content in cytoskeleton (polymerized) fraction [14]: decreased both α-tubulin and β-tubulin contents in the cytoskeleton fraction
12 | 80 | 440 | 450 | Cc1cnc2[nH]c(-c3cccc(O)c3)cc(=O)c2c1 [7b, 2-(3-Hydroxyphenyl)-6-methyl-1,8-naphthyridin-4(1H)-one] | > 2500 | –
13 | 290 | 680 | 1300 | Cc1cc(C)c2c(=O)cc(-c3cccc(O)c3)[nH]c2n1 [7c, 2-(3-Hydroxyphenyl)-5,7-dimethyl-1,8-naphthyridin-4(1H)-one] | > 100000 | –
14 | 110 | 340 | 200 | O=c1cc(-c2cccc(O)c2)[nH]c2ncc(Cl)cc12 [7d, 6-Chloro-2-(3-hydroxyphenyl)-1,8-naphthyridin-4(1H)-one] | > 100000 | –
15 | 140 | 380 | 700 | O=c1cc(-c2cccc(O)c2)[nH]c2ncc(F)cc12 [7e, 6-Fluoro-2-(3-hydroxyphenyl)-1,8-naphthyridin-4(1H)-one] | > 100000 | –
16 | 820 | 1820 | 2480 | O=c1cc(-c2cccc(F)c2)[nH]c2nccc(O)c12 [7f, 2-(3-Fluorophenyl)-5-hydroxy-1,8-naphthyridin-4(1H)-one] | > 100000 | –
17 | 80 | 160 | 860 | O=c1cc(-c2cccc(F)c2)[nH]c2ncc(O)cc12 [7g, 2-(3-Fluorophenyl)-6-hydroxy-1,8-naphthyridin-4(1H)-one] | > 100000 | –
18 | 480 | 460 | 1340 | O=c1cc(-c2cccc3ccccc23)[nH]c2ncc(O)cc12 [7h, 6-Hydroxy-2-(naphthalen-1-yl)-1,8-naphthyridin-4(1H)-one] | > 100000 | –
19 | 570 | 1070 | 390 | O=c1cc(-c2csc3ccccc23)[nH]c2ncc(O)cc12 [7i, 2-(Benzo[b]thiophen-3-yl)-6-hydroxy-1,8-naphthyridin-4(1H)-one] | 10000 | –
